Results from ChEMBL document CHEMBL1147647, “Second generation, orally active, antimalarial, artemisinin-derived trioxane dimers with high stability, efficacy, and anticancer activity” (J Med Chem, 2006).
The source made the active and inactive calls. The rule behind the calls is not given here.

Assays:
HeLa = assay: Antiproliferative activity against HeLa cell line; type: functional, cell-based; settings: Homo sapiens
Method in brief: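 HeLa human cervical cancer cells were tested in vitro with an XTT tetrazolium colorimetric proliferation assay, using a modified version of a reported protocol. IC50 was determined.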

HOP-92 = assay: Antiproliferative activity against HOP92 cell line; type: functional, cell-based; settings: Homo sapiens
Method in brief: (§1)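 Growth inhibition was tested in vitro across the NCI Developmental Therapeutics Program 60-line human cancer panel at nanomolar to micromolar concentrations.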

BT-549 = assay: Antiproliferative activity against BT549 cell line; type: functional, cell-based; settings: Homo sapiens; method in brief: as §1
Plasmodium falciparum [1] = assay: Antimalarial activity against chloroquine-sensitive Plasmodium falciparum NF54 in mice (Mus musculus) by subcutaneous dose; type: functional; settings: NF54, sc
Method in brief: (§2)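 In mice, a single dose of 3, 10 or 30 mg/kg was given orally or subcutaneously. ED50 in mg/kg was derived from these doses following a published protocol.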

SK-MEL-5 = assay: Antiproliferative activity against SK-MEL-5 cell line; type: functional, cell-based; settings: Homo sapiens; method in brief: as §1
Plasmodium falciparum [2] = assay: Antimalarial activity against chloroquine-sensitive Plasmodium falciparum NF54; type: functional, organism-based
Plasmodium falciparum [3] = assay: Antimalarial activity against chloroquine-sensitive Plasmodium falciparum NF54 in mice (Mus musculus) by peroral dose; type: functional; settings: NF54, po; method in brief: as §2

Compound	ED50 (Plasmodium falciparum [1])	IC50 (Plasmodium falciparum [2])	also measured
COC(=O)c1cc(C[C@H]2O[C@@H]3O[C@]4(C)CC[C@H]5[C@H](C)CC[C@@H]([C@H]2C)[C@@]35OO4)c(C[C@H]2O[C@@H]3O[C@]4(C)CC[C@H]5[C@H](C)CC[C@@H]([C@H]2C)[C@@]35OO4)cc1C(=O)OC	0.71 mg/kg	1.6 nM	IC50 (HeLa): 500 nM; Activity (HOP-92): Active; Activity (BT-549): Active; Activity (SK-MEL-5): Active
C[C@@H]1CC[C@H]2[C@@H](C)C(=O)O[C@@H]3O[C@@]4(C)CC[C@@H]1[C@]32OO4 [ARTEMISININ]		6.6 nM	
C[C@H]1[C@@H](Cc2cc(CO)c(CO)cc2C[C@H]2O[C@@H]3O[C@]4(C)CC[C@H]5[C@H](C)CC[C@@H]([C@H]2C)[C@@]35OO4)O[C@@H]2O[C@]3(C)CC[C@H]4[C@H](C)CC[C@@H]1[C@@]24OO3	0.06 mg/kg	0.77 nM	IC50 (HeLa): 46.5 nM; ED50 (Plasmodium falciparum [3]): 2.6 mg/kg
C[C@H]1[C@@H](Cc2cc(C(=O)O)c(C(=O)O)cc2C[C@H]2O[C@@H]3O[C@]4(C)CC[C@H]5[C@H](C)CC[C@@H]([C@H]2C)[C@@]35OO4)O[C@@H]2O[C@]3(C)CC[C@H]4[C@H](C)CC[C@@H]1[C@@]24OO3		360 nM	
C[C@H]1[C@@H](Cc2cc3c(cc2C[C@H]2O[C@@H]4O[C@]5(C)CC[C@H]6[C@H](C)CC[C@@H]([C@H]2C)[C@@]46OO5)COP(=O)(Oc2ccccc2)OC3)O[C@@H]2O[C@]3(C)CC[C@H]4[C@H](C)CC[C@@H]1[C@@]24OO3 (some centres not stated)		3.7 nM	
CCOP(=O)(OCC)OCc1cc(C[C@H]2O[C@@H]3O[C@]4(C)CC[C@H]5[C@H](C)CC[C@@H]([C@H]2C)[C@@]35OO4)c(C[C@H]2O[C@@H]3O[C@]4(C)CC[C@H]5[C@H](C)CC[C@@H]([C@H]2C)[C@@]35OO4)cc1COP(=O)(OCC)OCC		3 nM	
C=C(C[C@H]1O[C@@H]2O[C@]3(C)CC[C@H]4[C@H](C)CC[C@@H]([C@H]1C)[C@@]24OO3)C(=C)C[C@H]1O[C@@H]2O[C@]3(C)CC[C@H]4[C@H](C)CC[C@@H]([C@H]1C)[C@@]24OO3		2.9 nM	
C[C@H]1[C@H](OC(=O)CCC(=O)[O-])O[C@@H]2O[C@@]3(C)CC[C@H]4[C@H](C)CC[C@@H]1[C@@]24OO3.[Na+] [SODIUM ARESUNATE]	2.2 mg/kg		ED50 (Plasmodium falciparum [3]): 4 mg/kg
